# This is a sample that favours compounds with a hit; in the whole collection about 0.81% have one here.
# Pf gamet viab: P. falciparum stage V gametocyte viability inhibition; P. falciparum stage V gametocytes, ATP luminescence, 24 h; inhibition, % at 10.9 µM; 150,000 tested, 0.065% active; AID 743093;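 active means inhibition above the mean plus 3 SD of compounds within the control limits, set per campaign, cut at about 38% in these data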;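 further: 0% = DMSO wells and 100% = medium only without gametocytes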
# Rad51 HR inh: Rad51 (human) homologous recombination inhibition; hRad51 DNA strand exchange, fluorescence dequenching; inhibition, % at 10 µM; 200,000 tested, 0.085% active; AID 1385;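 active means inhibition above 40% at the single screening dose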;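 further: 0% = DMSO control wells and 100% = blanks with heterologous ssDNA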
# Target sequence (Q06609 whole entry, looked up): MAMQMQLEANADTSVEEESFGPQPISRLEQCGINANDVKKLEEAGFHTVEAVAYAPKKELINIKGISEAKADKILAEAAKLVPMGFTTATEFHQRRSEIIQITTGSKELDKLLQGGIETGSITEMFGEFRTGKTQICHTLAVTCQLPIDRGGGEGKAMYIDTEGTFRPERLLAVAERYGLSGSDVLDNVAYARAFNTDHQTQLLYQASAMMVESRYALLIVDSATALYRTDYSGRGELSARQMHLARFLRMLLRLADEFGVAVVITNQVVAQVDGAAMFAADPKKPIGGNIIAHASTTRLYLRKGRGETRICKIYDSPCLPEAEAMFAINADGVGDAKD
#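 Assay system: Human Rad51 nucleoprotein filaments preassembled on unlabelled ssDNA | Reagent: Donor/quencher-labelled 47-bp dsDNA substrate | Doses: One concentration, 10 µM final | Times: 37 °C 15-min filament assembly, 30-min compound preincubation, 15-min exchange | Technique: Fluorescein emission 520 nm, excitation 485 nm | Benchmarks: Plate control and blank wells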
# Efa HMGR inh: blocks class II HMG-CoA reductase of Enterococcus faecalis | purified E. faecalis HMGR, NADPH absorbance 340 nm kinetic | inhibition, % at 10 µM | 190,000 tested, 0.41% active;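 active means inhibition above a set limit, the median over all tested compounds plus 3 SD, cut at about 9.5% in these data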;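 further: enzyme runs in reverse so mevalonate oxidation gives rising NADPH absorbance; 0% = complete reaction with DMSO and 100% = background rate lacking mevalonate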
# m-calpain inh: blocks pig calpain II enzyme activity. purified calpain II, fluorogenic peptide substrate, 30 min. inhibition, % at 16 µM. 220,000 tested, 0.37% active;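 active means inhibition above about 50%, limit read from the data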
# Redox H2O2 prof: compounds producing H2O2 with reducing agent – biochemical, NIH compound library profiling, artefact control for MLSCN library redox annotation, primary screen | DTT-dependent redox cycling H2O2, phenol red/HRP absorbance; 100% = 100 µM peroxide control, 0% = buffer | activation, % at 10 µM | 200,000 tested, 0.03% active | AID 878;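 active means activation of at least 50% relative to the plate's high and low controls in the primary single-dose screen; inactive means activation below 50%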;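 further: compound incubated with DTT at 0.8 mM final as the reducing agent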
# PKD1 inh: PKD1 (human) kinase inhibition; PKD1 kinase fluorescence polarization assay; inhibition, % (concentration not given with the values); 200,000 tested, 0.056% active; in the data active means inhibition above about 50%
# An asterisk follows results filed as active; · = no result given.
SMILES,Pf gamet viab,Rad51 HR inh,Efa HMGR inh,m-calpain inh,Redox H2O2 prof,PKD1 inh
Cc1cc(=O)[nH]c(N/N=C/c2ccc(N(C)C)cc2)n1,·,0.1,13.6*,-54.0,5.8,4.0
CCOC(=O)N1CCN(c2c(-c3ccc(C)cc3)c(=O)c2=O)CC1,-5.1,80.4*,6.5,-4.2,-2.5,-14.0
CC1CCCC(C)N1C(=O)CSc1nnc(COc2cccc3cccnc23)o1 (stereo unspecified),5.1,-1.2,-0.3,-49.7,0.0,-6.8
CC(C)(C)C1CCC(=NNC(=O)c2cc3c(s2)CCCC3)CC1 (stereo unspecified),11.3,-5.7,-0.8,9.8,0.9,7.2
O=C(COC(=O)Cc1ccc(F)cc1)NCc1ccco1,49.2*,6.0,0.6,-40.9,0.0,-3.5
O=C(NC(=S)N1CCCc2ccccc21)c1ccco1,-10.6,1.8,-2.5,27.0,0.0,5.0
CCCNCc1cc(OC)c(OCC(=O)NCCc2ccccc2)cc1Br,-0.5,·,3.1,-8.2,-0.2,-6.9
CCOC(=O)C1(CCCc2ccccc2)CCN(C(=O)CCOC)CC1,·,·,-2.7,15.6,11.5,-6.7
COc1c(Cl)cc(C(=O)Nc2ccccc2-c2ccccc2)cc1Cl,·,·,-0.2,53.7*,0.6,-5.1
Cc1cc(NC(=O)CSc2nccn2C)no1,-10.3,26.8,-5.3,-20.4,-0.4,-2.6
O/N=C(\c1ccc(Cl)cc1)c1cc2ccccc2o1,·,·,-1.6,64.6*,3.0,4.1
Cc1ccc(S(=O)(=O)n2[nH]c(=O)cc2NC(=O)c2cccs2)cc1,·,-1.2,10.7*,43.0,0.4,0.3
CCn1c(C)nc2cc(S(=O)(=O)C(F)(F)C(F)C(F)(F)F)ccc21 (stereo unspecified),·,·,-14.8,89.6*,-0.5,-4.8
CCOc1ccc(S(=O)(=O)N(C)CCO)cc1-c1nc2c(C(C)(C)C)nn(C)c2c(=O)[nH]1,·,·,24.9*,-9.1,-1.0,-0.8
C[n+]1cccc2c(Br)ccc([O-])c21,-21.0,22.7,·,41.2,·,·
COc1ccc(C(=O)N/N=C/c2ccccc2C(=O)O)cc1OC,-7.6,40.8*,·,-20.8,·,·
O=C(Cn1c(=O)n(-c2ccccc2)c(=O)n1CC(=O)N1CCCCC1)N1CCCCC1,16.0,3.6,-4.9,50.2*,2.0,-14.7
COc1ccc(C(=O)CSc2n[nH]c(C)n2)cc1[N+](=O)[O-],-24.0,-4.1,-1.3,28.2,0.4,1.0
COc1cccc(COc2nc3c(c(=O)n(C)c(=O)n3C)n2C)c1,·,·,0.3,76.0*,0.7,-2.4
O=C(N=Nc1c(O)[nH]c2ccc(Cl)cc12)c1cc(-c2cccs2)nc2ccccc12,-31.3,3.9,-0.8,89.0*,·,8.7
CCN(CCC(=O)Nc1cc(OC)ccc1OC)Cc1ccccc1,23.3,·,·,·,·,·
CC(C)(C)[C@H]1COC(=O)CCC/C=C/C[C@H](CC(=O)NCCO)C(=O)N1,12.3,·,·,·,·,·
CCCCNC(=S)NCc1ccc2[nH]c3c(c2c1)CCCC3,·,1.5,-1.0,63.1*,-1.2,2.6
CN1CCN(C(=O)CC2(CC(=O)O)CCCC2)CC1,10.5,4.1,12.6*,-15.0,-0.1,2.9
O=C(Cc1ccc(Cl)cc1)NCCS(=O)c1ccc(Cl)cc1 (stereo unspecified),10.8,130.4*,-9.1,-7.8,1.9,-0.5
SMILES,Pf gamet viab,Rad51 HR inh,Efa HMGR inh,m-calpain inh,Redox H2O2 prof,PKD1 inh
CCCc1[nH]nc2c1C(CCC)C(C#N)=C(N)O2 (stereo unspecified),32.7,3.8,11.0*,6.3,1.8,1.4
C=CCN1CC(C(=O)N2CCC(Cc3ccc(Cl)cc3)(C(=O)OCC)CC2)CC1=O (stereo unspecified),6.1,3.3,·,-32.4,·,·
O=C(CCCN1C(=O)/C(=C\c2cccs2)SC1=S)NNC(=O)c1ccncc1,-1.2,1.5,1.5,-22.1,0.3,-4.9
O=C(c1cc([N+](=O)[O-])ccc1N1CCCCC1)N1CCCC1,5.2,-6.7,-5.8,18.8,-0.3,-3.6
C=CCOC(=O)C1=C[C@H](c2csc3ccccc23)C[C@H](OCc2ccc(CO)cc2)O1,·,-0.9,·,·,·,·
O=C(Cn1c(=O)sc2ccccc21)Nc1ccc(S(=O)(=O)N2CCCC2)cc1,·,-3.6,-2.4,54.0*,0.2,-2.2
Cn1nnnc1SCC(=O)Nc1cccc(S(=O)(=O)N2CCCC2)c1,-5.6,1.6,2.0,-24.6,-3.2,-0.3
CCOC(=O)CSc1nc(C)c2cc(C)c(C)cc2n1,6.8,0.7,12.7*,-17.5,-0.5,-3.7
N#CC(C#N)=Cc1c[nH]c(=O)c(C#N)c1Nc1ccccc1,-10.3,·,·,·,·,·
O=C(CCNc1ccccc1)c1cccc([N+](=O)[O-])c1,8.3,·,-4.8,50.6*,-0.1,4.8
O=C(CCCN1C(=O)/C(=C/c2cccs2)SC1=S)NNC(=O)c1cccnc1,13.0,41.7*,·,-37.4,·,·
Cc1[nH]c2ccccc2c1/C=N/NC(=S)NCc1ccccc1,-5.6,-8.0,-0.3,64.2*,-1.9,1.6
COc1ccc(-n2c(=S)[nH]c3cc(C(=O)Nc4ccc(OC)c(OC)c4)ccc3c2=O)cc1,·,·,-5.2,59.9*,-0.2,6.6
COc1ccc(C(=O)N/N=C/c2ccccn2)cc1OC,-9.6,-0.3,-5.2,-8.2,-0.5,1.1
CCCOC(=O)Nc1cc(OC)ccc1[N+](=O)[O-],·,23.6,-3.4,63.1*,-1.2,-1.0
CC(C)n1c(O)c(N=NC(=O)Cn2ccc(C(F)(F)F)n2)c2ccccc21,1.5,-4.5,-6.2,4.8,0.3,-2.8
Cc1ccc(-n2nc(C)c(C(=O)O)n2)c(C)c1,9.9,-8.1,-2.0,6.9,-0.2,-4.9
COc1ccc(/C=N/Nc2cn[nH]c(=O)c2Cl)cc1,-24.9,15.2,2.7,-50.8,0.1,-0.4
CCn1cc(C(=O)O)c(=O)c2cc(F)c(N3CCN(S(=O)(=O)c4ccc(Br)cc4)CC3)cc21,·,-6.3,10.3*,-111.8,0.4,-9.5
CCOC(=O)/C(=N\Nc1ccccc1Cl)N1CC(C)OC(C)C1 (stereo unspecified),8.2,15.5,·,21.6,·,·
O=C(NCCc1ccccn1)c1ccc(OC(F)F)cc1,16.2,12.5,-7.1,88.9*,0.1,-0.7
Cn1c(=O)c2c3c(sc2n2c(SCC(N)=O)nnc12)CC(C(C)(C)C)CC3 (stereo unspecified),·,2.0,-2.6,66.5*,1.3,-3.9
COc1cccc(CC(=O)Nc2nc(-c3cc(OC)ccc3OC)cs2)c1,12.4,-7.2,12.2*,11.3,-2.8,-7.5
CCOc1ccc(-n2c(=O)c3c4c(sc3n(CC(=O)NCCCOC)c2=O)CCCCC4)cc1,3.9,13.4,-1.6,-24.1,-0.8,-6.5
COc1ccc(NC(=O)c2ccc(=O)oc2)cc1,·,·,-2.7,52.0*,0.0,-14.0
COCc1[nH]nc2c1C1(CCSCC1)C(C#N)=C(N)O2,·,-0.2,-1.9,-9.4,2.7,-7.3
O=C(COC(=O)CCC(=O)c1ccc(F)cc1)NCc1ccco1,-17.9,-3.0,-4.9,-7.0,-1.8,-6.6
